Laboratory results from the array DNA melting data of Ke et al. (doi:10.1101/2024.01.08.574731).

Experiments:
[1] = folding enthalpy; higher = less favourable; fluorescence melt of hairpins on a sequencing array, two-state fit; conditions: sodium 0.088 M
Method in brief: (§1)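 Hairpins were imaged by Cy3 fluorescence on a sequenced MiSeq flow cell with annealed Cy3 and quencher oligos, in 50 mM Na-HEPES pH 8.0, 25 mM NaCl, in 2.5 °C steps up to 60 °C. Bootstrapped two-state fits of normalised signals gave melting temperature and folding enthalpy. Four replicates were combined by inverse variance, and fitted temperatures were raised by 9.35 °C to match UV melts.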

[2] = melting temperature; fluorescence melt of hairpins on a sequencing array, two-state fit, raised by 9.35 °C to match UV melts; conditions: sodium 0.088 M
Method in brief: as §1

For TGACTGAAAAGTCA (((((....))))), the folding enthalpy [1] was -23.2 kcal/mol and the Tm [2] was 46 °C.

In the case of GTGTCGCGAAAGCGCAC (((.(((....)))))), the folding enthalpy [1] is reported as -18.8 kcal/mol and the Tm [2] is reported as 56.6 °C.

In the case of GAGATGGGAAACTGTCTC ((((..(....)..)))), the folding enthalpy [1] is reported as -21.5 kcal/mol and the Tm [2] is reported as 33.2 °C.

GATCGCTATGGCGATC ((((((....)))))) showed a folding enthalpy [1] of -30.2 kcal/mol and a Tm [2] of 69.1 °C.

GCGGTTACCCGC ((((....)))) showed a folding enthalpy [1] of -28.4 kcal/mol and a Tm [2] of 56.7 °C.

In the case of GTCACCGAAAGGTTAGAC ((((((....)))..))), the folding enthalpy [1] is reported as -17.1 kcal/mol and the Tm [2] is reported as 39.4 °C.

GGAGTCGAAAGACTGTCC ((((((....)))..))) showed a folding enthalpy [1] of -12.1 kcal/mol and a Tm [2] of 35.2 °C.

GGCGACGAAAGTCGAGCC ((((((....)))..))) gave a folding enthalpy [1] of -15.9 kcal/mol and a Tm [2] of 55.8 °C.

GCCGAGGGAAACCCCGAC (.((.((....)).)).) gave a folding enthalpy [1] of -13.8 kcal/mol and a Tm [2] of 31 °C.

CGAGCTCGGAAACGATCG (((..(((....)))))) showed a folding enthalpy [1] of -6.9 kcal/mol and a Tm [2] of 27.9 °C.

Work on GTGTCTGGAAACAAACAC ((((.((....)).)))) yielded a folding enthalpy [1] of -21.6 kcal/mol and a Tm [2] of 33.2 °C.

For GATCTACTGCTAGATC ((((((....)))))), the folding enthalpy [1] was -26.1 kcal/mol and the Tm [2] was 40.1 °C.

With GACTGCGAAAGCAAGTC ((((((....))).))) the folding enthalpy [1] was -21.3 kcal/mol and the Tm [2] was 56.1 °C.

With GAGTGTGGAAACACGTTC ((..(((....)))..)) the folding enthalpy [1] was -12.2 kcal/mol and the Tm [2] was 42.9 °C.

GCGTGTTCACGC ((((....)))) gave a folding enthalpy [1] of -29 kcal/mol and a Tm [2] of 59.5 °C.

GCCGGTGGAAACACCGAC (.(((((....))))).) showed a folding enthalpy [1] of -12.4 kcal/mol and a Tm [2] of 55.3 °C.

In the case of GCCTTCGAAAGAACCGGC ((((((....)))..))), the folding enthalpy [1] is reported as -19.4 kcal/mol and the Tm [2] is reported as 33.9 °C.

With GTGCCTGGAAACGGGTAC ((.((.(....).)).)) the folding enthalpy [1] was -18.6 kcal/mol and the Tm [2] was 44 °C.

Work on GTGCGACGAAAGTCCAC (((.(((....)))))) yielded a folding enthalpy [1] of -29.4 kcal/mol and a Tm [2] of 52 °C.

For GGGAGCGAAAGCTTACCC ((((((....)))..))), the folding enthalpy [1] was -16.9 kcal/mol and the Tm [2] was 42.5 °C.

GGATATCGAAAGATCTCC (((.(((....))).))) gave a folding enthalpy [1] of -30.9 kcal/mol and a Tm [2] of 39.1 °C.

GGAATTCCGAAAGGATCC (((..(((....)))))) showed a folding enthalpy [1] of -10.9 kcal/mol and a Tm [2] of 28 °C.

In the case of GTTCGTGGAAACATGAGC (.((.((....)).)).), the folding enthalpy [1] is reported as -18.1 kcal/mol and the Tm [2] is reported as 31.6 °C.

Work on GATCAGTCGACTGATC ((((((....)))))) yielded a folding enthalpy [1] of -53.5 kcal/mol and a Tm [2] of 55.5 °C.

Work on GTAAGAACGAAAGTTTAC (((..(((....)))))) yielded a folding enthalpy [1] of -8.19 kcal/mol and a Tm [2] of 24.3 °C.

For GAATCGGGAAACCGGTTC (((.(((....))).))), the folding enthalpy [1] was -35.8 kcal/mol and the Tm [2] was 50.2 °C.

GATCTTTCGAAGATC ((((((...)))))) gave a folding enthalpy [1] of -28.7 kcal/mol and a Tm [2] of 40.7 °C.

In the case of GACAAACGAAAGTTAGTC (((.(((....))).))), the folding enthalpy [1] is reported as -30.9 kcal/mol and the Tm [2] is reported as 44.3 °C.

Sequence GATCATGGCTATGATC ((((((....)))))) has a folding enthalpy [1] of -40.6 kcal/mol and a Tm [2] of 53.7 °C.

In the case of GGGTTTGGAAACAGACCC ((((.((....)).)))), the folding enthalpy [1] is reported as -39.9 kcal/mol and the Tm [2] is reported as 48.8 °C.

In the case of GCAACGCGAAAGCTTAGC ((.(.((....)).).)), the folding enthalpy [1] is reported as -7.66 kcal/mol and the Tm [2] is reported as 28.5 °C.

In the case of GCCGAGCGAAAGCGTGGC (((..((....))..))), the folding enthalpy [1] is reported as -25.4 kcal/mol and the Tm [2] is reported as 68.3 °C.

For GCACGGCGAAAGCAATGC (((..((....))..))), the folding enthalpy [1] was -15.5 kcal/mol and the Tm [2] was 39.1 °C.

Work on GTGCCTGGAAACGGGCAC (((((.(....).))))) yielded a folding enthalpy [1] of -36.8 kcal/mol and a Tm [2] of 65.5 °C.

GATAACGAAAGTTCATC ((((((....))).))) showed a folding enthalpy [1] of -10.4 kcal/mol and a Tm [2] of 26.2 °C.

In the case of GCTAAGCGAAAGCTGTGC ((..(((....)))..)), the folding enthalpy [1] is reported as -18.1 kcal/mol and the Tm [2] is reported as 48.6 °C.

In the case of GGGAGGCGAAAGCCCCCC (((.(((....))).))), the folding enthalpy [1] is reported as -17.2 kcal/mol and the Tm [2] is reported as 64.8 °C.

With GTCCTCGGAAACAAGGAC (((((.(....).))))) the folding enthalpy [1] was -25.8 kcal/mol and the Tm [2] was 39.3 °C.
